TRPC6 act: mouse TRPC6 channel activation | B-score at 10 µM | HEK293-TRPC6 membrane potential dye fluorescence; active compounds read high | Q61143 | hit rate 0.13% among 310,000;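 active means B-score of the integrated fluorescence ratio above library mean plus 3 SD, and starting fluorescence ratio within library mean plus 5 SD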;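 further: higher score means more depolarization so channel activation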
Target sequence (Q61143 whole entry, looked up): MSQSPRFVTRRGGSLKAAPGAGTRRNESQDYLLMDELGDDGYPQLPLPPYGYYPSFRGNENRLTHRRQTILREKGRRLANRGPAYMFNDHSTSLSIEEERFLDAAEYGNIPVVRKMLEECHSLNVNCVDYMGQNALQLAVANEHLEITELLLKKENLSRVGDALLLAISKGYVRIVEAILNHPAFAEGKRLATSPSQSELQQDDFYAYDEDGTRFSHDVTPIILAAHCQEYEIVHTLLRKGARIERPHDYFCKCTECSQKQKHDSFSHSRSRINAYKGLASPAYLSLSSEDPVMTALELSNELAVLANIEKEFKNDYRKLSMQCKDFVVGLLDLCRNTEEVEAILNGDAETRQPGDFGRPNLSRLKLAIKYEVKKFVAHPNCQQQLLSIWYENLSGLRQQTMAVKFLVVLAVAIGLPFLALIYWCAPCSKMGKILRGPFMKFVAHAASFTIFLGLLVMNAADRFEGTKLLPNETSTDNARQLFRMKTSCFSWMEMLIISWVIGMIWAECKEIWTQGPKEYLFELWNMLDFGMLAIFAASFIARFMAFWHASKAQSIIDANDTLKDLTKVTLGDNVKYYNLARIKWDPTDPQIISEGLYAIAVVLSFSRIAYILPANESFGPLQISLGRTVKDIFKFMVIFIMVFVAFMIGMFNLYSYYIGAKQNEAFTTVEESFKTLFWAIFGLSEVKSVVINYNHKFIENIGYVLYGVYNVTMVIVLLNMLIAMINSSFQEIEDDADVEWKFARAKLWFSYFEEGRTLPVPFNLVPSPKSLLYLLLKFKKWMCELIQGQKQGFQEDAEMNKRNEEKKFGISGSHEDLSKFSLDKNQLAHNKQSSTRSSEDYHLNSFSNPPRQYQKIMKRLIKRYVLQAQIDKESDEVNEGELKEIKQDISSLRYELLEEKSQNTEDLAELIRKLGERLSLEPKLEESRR
TRPC4 inh: blocks the mouse TRPC4 cation channel; Q9QUQ5; AID 2247; hit rate 0.39% among 300,000; B-score at 10 µM; HEK293 TRPC4beta/mu-opioid, DAMGO-evoked Fluo4 calcium flux; active compounds read low;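 active means B-score over 3 SD under the library average, no early fluorescence shift, positive overall ratio signal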
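Assay system: Stable TRPC4beta/mu-opioid receptor HEK293 cells | Reagent: DAMGO in two steps, submaximal then maximal | Compound dosing: Single concentration per test compound | Signal: Fluo4 Ca2+ flux fluorescence | Evaluation: Per-well B score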
TRPC6 inhibitor: inhibitors of mouse TRPC6 channel | Q61143 | HEK293-TRPC6, membrane potential dye, ACh-evoked depolarization; active compounds read low | B-score at 10 µM | hit rate 1.1% among 310,000;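 active means B-score under library mean minus 3 SD, initial fluorescence not abnormally high, positive integrated signal ratio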;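 further: B-score derived from integrated fluorescence ratio over the kinetic read; more negative B-score means stronger inhibition of depolarization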
TRPC4 act: TRPC4 (mouse) channel activation; AID 2237; hit rate 0.49% among 310,000; Q9QUQ5; B-score at 10 µM; HEK293 TRPC4beta/mu-opioid, Fluo4 calcium fluorescence; active compounds read high;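 active means B-score above 5 SD of library B-scores, and initial fluorescence ratio not above library mean plus 5 SD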;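 further: positive B-score marks a calcium rise read as TRPC4 activation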
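Incubation: 45 min room-temperature Fluo4 loading, 110 s read / System: HEK293 cells stably co-expressing mouse TRPC4beta and mu-opioid receptor / Signal: Fluo4 fluorescence, kinetic / Control set: buffer (low) and maximal DAMGO (high) / Measure: integrated baseline-normalised fluorescence ratio, converted to per-well B score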
TRPC4 PAM: allosterically enhances the mouse TRPC4 cation channel; Q9QUQ5; HEK293 TRPC4beta/mu-opioid, DAMGO EC20, Fluo-4 Ca2+ flux; active compounds read high; B-score at 10 µM; AID 2227; hit rate 0.42% among 310,000;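 active means B-score of calcium response area above 5 SD of library B-scores, with initial fluorescence ratio within 5 SD of library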;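 further: B-score of integrated fluorescence ratio over time as area under calcium response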
TRPC4 sel inh 2: second selectivity test of TRPC6 inhibitors: effect on mouse TRPC4; inhibition, % at 10 µM; AID 2776; HEK293 TRPC4/MOR, membrane potential dye fluorescence; channel activated by saturating DAMGO dose; shares compounds with TRPC6 inhibitor; hit rate 42% among 920;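 active means compounds whose fluorescence signal differed from control wells by over 3 SD, either direction, in both duplicate plates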
TRPC4 spec: mouse TRPC4 off-target activity of TRPC6 inhibitors. shares compounds with TRPC6 inhibitor. HEK293 TRPC4/mu-opioid, membrane potential fluorescence. activity change, negative = inhibition, % at 10 µM. hit rate 61% among 920;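 active means rise or fall in signal beyond 3 SD of buffer-only wells in both replicate plates, either sign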;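 further: integrated kinetic ratio of fluorescence range over baseline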
HEK293 MPD ctr 2-1: parental HEK293 nonspecific activity of TRPC6 inhibitors, second screen; shares compounds with TRPC6 inhibitor; parental HEK293 membrane potential dye fluorescence; maximal acetylcholine challenge after compound addition; signal change vs control, % at 10 µM; hit rate 31% among 920; AID 2779;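 active means membrane potential signal moving either way by over 3 SD of the maximum-effect control, in both duplicate plates, meaning non-specific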
HEK293 MPD ctr-1: checks TRPC6 inhibitor effects in parental HEK293 cells; shares compounds with TRPC6 inhibitor; parental HEK293 membrane potential dye fluorescence; membrane potential signal change, % at 10 µM; hit rate 60% among 920;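 active means membrane potential signal shifting up or down by more than 3 SD of buffer-only wells, on both duplicate plates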
HEK293 MPD ctr-2: checks TRPC6 modulator effects in parental HEK293 cells; shares compounds with TRPC6 inhibitor; membrane potential dye fluorescence; membrane potential signal change, % at 10 µM; hit rate 51% among 2,400;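 active means membrane potential signal moves up or down beyond 5 SD from buffer-only wells, on both duplicate plates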
HEK293 MPD ctr 2-2: parental HEK293 nonspecific activity of TRPC6 modulators, second screen. shares compounds with TRPC6 inhibitor. membrane potential dye fluorescence; after compound, maximal acetylcholine stimulation. inhibition, % at 10 µM. hit rate 14% among 2,400;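 active means membrane potential signal drops by more than 5 SD from the mean control signal, in both duplicate plates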;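 further: plate controls were acetylcholine ECmax control wells for no effect and buffer only wells for full effect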
TRPC4 ctr mod: mouse TRPC4 off-target activity of TRPC6 modulators; percent change from control (negative = decrease, positive = increase), % at 10 µM; HEK293 TRPC4/mu-opioid, membrane potential fluorescence; shares compounds with TRPC6 inhibitor; hit rate 69% among 2,400;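 active means membrane potential signal moved up or down beyond 5 SD of buffer control wells, in both duplicate plates, actives on both sides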;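 further: plate controls were assay buffer wells for no effect and DAMGO maximal-effect wells for full effect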
TRPC4/MOR inh 2: second selectivity test of TRPC6 modulators against mouse TRPC4; HEK293 TRPC4/mu-opioid, membrane potential dye fluorescence; stimulated with maximal-effect DAMGO; shares compounds with TRPC6 inhibitor; inhibition, % at 10 µM; hit rate 55% among 2,400;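 active means drop in membrane potential signal beyond 5 SD of the control wells in both duplicate plates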;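 further: TRPC4 counter screen for TRPC6 hits run under conditions tuned for TRPC6 not TRPC4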
TRPC6 inh conf: mouse TRPC6 inhibitor confirmation; hit rate 43% among 3,300; HEK293-TRPC6, membrane potential dye, ACh-evoked depolarization; inhibition, % at 10 µM; shares compounds with TRPC6 inhibitor;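 active means fluorescence ratio falls more than 5 SD below the full-stimulation control mean, in both duplicate runs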;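 further: integrated fluorescence ratio of peak minus minimum over baseline after agonist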
TRPC6 act conf: confirmation of mouse TRPC6 activators; shares compounds with TRPC6 inhibitor; HEK293-TRPC6 membrane potential dye fluorescence, FDSS; activation, % at 10 µM; hit rate 11% among 2,800; AID 488961;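 active means ratio signal rise beyond 5 SD above unstimulated control wells' mean, seen in both duplicate runs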;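 further: plate controls were buffer EC0 wells for no effect and acetylcholine ECmax response for full effect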
Active calls of the source: *; i = inactive; . = not tested or not shown. Rows were chosen to be rich in hits. Some 2.3% of all compounds tested hit in one or more screens of this group.

SMILES	TRPC6 act	TRPC4 inh	TRPC6 inhibitor	TRPC4 act	TRPC4 PAM	HEK293 MPD ctr-2	HEK293 MPD ctr 2-2	TRPC4 ctr mod	TRPC4/MOR inh 2	TRPC6 inh conf	TRPC6 act conf	others
CCCOc1cc(N(CC)CC)ccc1/C=C(/C#N)c1nc2ccc(C)cc2[nH]1	i	i	i	i	i	.	.	.	.	.	.
O=C(CCC1CCCCC1)NNC(=O)c1cnccn1	i	i	i	i	i	.	.	.	.	.	.
Cc1cc(NC2CCCCC2)n2c(n1)nc1ccccc12	i	i	-5.5*	i	i	i	i	i	i	i	i
COC(=O)CCC(=O)OC1(C)C(=O)C=C2C=C(C3CC3)N(CCc3c[nH]c4ccccc34)C=C2C1=O (stereo unspecified)	i	i	-7.2*	i	i	.	.	.	.	i	i	TRPC4 sel inh 2=i;TRPC4 spec=i;HEK293 MPD ctr 2-1=i;HEK293 MPD ctr-1=i
CCc1ccc(N(CC)C(=O)c2cn(C)c(=O)c3ccccc23)cc1	i	i	i	i	i	.	.	.	.	.	.
COc1ccc(/C=C/CN2CCCC(CCC(=O)NCc3ccc(F)c(F)c3)C2)cc1 (stereo unspecified)	i	i	-7.4*	i	i	.	.	.	.	i	i	TRPC4 sel inh 2=48%*;TRPC4 spec=0.3%*;HEK293 MPD ctr 2-1=i;HEK293 MPD ctr-1=7.4%*
Cc1oc(-c2ccc(Cl)cc2)nc1CN1CCC(C(=O)N2CCN(Cc3ccccc3)CC2)CC1	12*	i	i	i	i	226%*	i	40%*	68%*	i	129%*
CC1CCCCC1NC(=O)c1ccc(S(=O)(=O)N2CCCC2)cc1 (stereo unspecified)	i	i	i	i	i	.	.	.	.	.	.
CN(C(=O)c1ccc(Br)o1)C1(C)CCS(=O)(=O)C1 (stereo unspecified)	i	i	i	i	i	.	.	.	.	.	.
CCN(CC)CCNC(=O)c1ccc2c(=O)n(C3CCCC3)c(=S)[nH]c2c1	i	i	-6.8*	i	i	.	.	.	.	i	i	TRPC4 sel inh 2=i;TRPC4 spec=i;HEK293 MPD ctr 2-1=i;HEK293 MPD ctr-1=i
CCS(=O)(=O)N1CCN(c2ccc([N+](=O)[O-])c(N3CCOCC3)c2)CC1	i	i	i	i	i	.	.	.	.	.	.
COc1cccc(-c2nc(=S)c3c(n2Cc2ccco2)CCCC3)c1	i	i	i	i	i	.	.	.	.	.	.
CC(C)Cc1nnc(NC(=O)c2cc([N+](=O)[O-])ccc2N2CCOCC2)s1	i	i	-5.2*	i	i	i	i	i	i	i	i
CC(Oc1ccc2c3c(c(=O)oc2c1)CCC3)C(=O)NC1CCN(Cc2ccccc2)CC1 (stereo unspecified)	i	i	-6.3*	i	i	i	i	-14%*	74%*	58%*	i
CCOC(=O)c1ccc(NC(=O)NCCc2cnc[nH]2)cc1	i	i	-6.8*	175*	i	.	.	.	.	i	i	TRPC4 sel inh 2=69%*;TRPC4 spec=64%*;HEK293 MPD ctr 2-1=i;HEK293 MPD ctr-1=i

Screening results as filed in PubChem.
